# From ChEMBL document CHEMBL4118197, “The discovery and preclinical evaluation of BMS-707035, a potent HIV-1 integrase strand transfer inhibitor” (Bioorg Med Chem Lett, 2018)
# How the values were obtained:
# Canis familiaris = species: Canis familiaris; experiment: Toxicity in dog assessed as occurence of convulsions; type: organism-based, Canis lupus familiaris; conditions: in vivo
# [1] = Protein binding in human plasma; type: ADME, cell-free; conditions: read-out: PPB (converted)
# Homo sapiens [2] = experiment: Toxicity in normal healthy human at 200 to 1200 mg, po, administered as single dose; type: organism-based; conditions: in vivo
# Method in brief: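 Human subjects received single oral doses of 200, 600, 800 or 1200 mg and were monitored for clinically significant adverse events.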
# [3] = Protein binding in dog plasma; type: ADME, cell-free, Canis lupus familiaris; conditions: read-out: PPB (converted)
# [4] = Clearance in cynomolgus monkey at 1 mg/kg, iv; type: ADME, organism-based, Macaca fascicularis; conditions: in vivo
# Method in brief: (§1)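 Single IV (about 1 mg/kg) and oral (about 5 mg/kg) doses in rat, cynomolgus monkey and dog; CL, t1/2, Vss, Cmax, tmax, AUC and oral bioavailability F derived from plasma concentration-time data.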
# HepG2 = experiment: Cytotoxicity against human HepG2 cells; type: cell-based
# Homo sapiens [5] = species: Homo sapiens; experiment: Inhibition of human p-gp assessed as decrease in [3H]-digoxin transport at 10 uM
# [6] = AUC in Sprague-Dawley rat at 4.4 mg/kg, po; type: ADME, organism-based; conditions: in vivo; method in brief: as §1
# [7] = Dissociation constant, pKa of the compound; type: physicochemical
# [8] = Oral bioavailability in Beagle dog at 5.2 mg/kg; type: ADME, organism-based, Canis lupus familiaris; conditions: in vivo; method in brief: as §1
# [9] = Solubility of the compound at pH 8.5; type: physicochemical; conditions: buffer
# Cytochrome P450 2C19 = Cytochrome P450 2C19 (Homo sapiens, UniProt P33261); experiment: Inhibition of human CYP2C19; type: ADME
# Cytochrome P450 2C19, sequence (P33261 whole entry): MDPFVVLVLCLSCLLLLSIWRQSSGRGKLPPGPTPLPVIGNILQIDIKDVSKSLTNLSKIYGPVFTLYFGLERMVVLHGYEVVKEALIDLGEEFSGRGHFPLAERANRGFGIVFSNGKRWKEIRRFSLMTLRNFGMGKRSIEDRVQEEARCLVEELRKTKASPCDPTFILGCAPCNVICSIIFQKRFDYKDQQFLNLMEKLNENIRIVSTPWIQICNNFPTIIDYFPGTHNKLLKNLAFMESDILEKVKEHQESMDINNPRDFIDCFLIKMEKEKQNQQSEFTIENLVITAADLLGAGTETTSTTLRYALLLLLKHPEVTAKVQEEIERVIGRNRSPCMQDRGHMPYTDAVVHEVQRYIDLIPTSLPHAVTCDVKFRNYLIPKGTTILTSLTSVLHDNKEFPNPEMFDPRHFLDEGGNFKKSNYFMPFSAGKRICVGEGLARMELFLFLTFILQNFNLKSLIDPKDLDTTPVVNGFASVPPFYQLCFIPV
# [10] = Cmax in dog in 12 month toxicology study; type: ADME, organism-based, Canis lupus familiaris; conditions: in vivo
# [11] = AUC in Beagle dog at 5.2 mg/kg, po; type: ADME, organism-based, Canis lupus familiaris; conditions: in vivo; method in brief: as §1
# [12] = Tmax in Sprague-Dawley rat at 4.4 mg/kg, po; type: ADME, organism-based; conditions: in vivo
# CHO [13] = experiment: Genotoxicity in CHO cells at 1.4 mM after 3 hrs in presence of metabolic activators by micronucleus assay; type: toxicity, cell-based, Cricetulus griseus; conditions: chinese hamster, 1400 µM
# Method in brief: (§2)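 Cytokinesis-blocked micronucleus test in cultured CHO cells: up to 1.4 mM (500 µg/mL) for 3 h with metabolic activation, or up to 0.36 mM for 22.5 h without activation.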
# [14] = Drug metabolism in cynomolgus monkey liver microsomes assessed as CYP-mediated metabolism by measuring compound half life; type: ADME, Macaca fascicularis
# Method in brief: (§3)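 Microsomal stability with NADPH (CYP-dependent) in rat, cynomolgus, dog and human microsomes; half-life in min.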
# CHO [15] = experiment: Genotoxicity in CHO cells at up to 0.36 mM after 22.5 hrs in absence of metabolic activators by micronucleus assay; type: toxicity, cell-based, Cricetulus griseus; conditions: chinese hamster; method in brief: as §2
# [16] = Drug metabolism in human microsomes assessed as CYP-mediated metabolism by measuring compound half life; type: ADME; method in brief: as §3
# [17] = Ssolubility of the compound at pH 2.3; type: physicochemical; conditions: buffer
# [18] = Protein binding in cynomolgus monkey plasma; type: ADME, cell-free, Macaca fascicularis; conditions: read-out: PPB (converted)
# [19] = target: Human immunodeficiency virus type 1 integrase (Human immunodeficiency virus 1, UniProt Q7ZJM1); experiment: Inhibition of HIV1 integrase strand transfer activity
# Human immunodeficiency virus type 1 integrase, sequence (Q7ZJM1 whole entry): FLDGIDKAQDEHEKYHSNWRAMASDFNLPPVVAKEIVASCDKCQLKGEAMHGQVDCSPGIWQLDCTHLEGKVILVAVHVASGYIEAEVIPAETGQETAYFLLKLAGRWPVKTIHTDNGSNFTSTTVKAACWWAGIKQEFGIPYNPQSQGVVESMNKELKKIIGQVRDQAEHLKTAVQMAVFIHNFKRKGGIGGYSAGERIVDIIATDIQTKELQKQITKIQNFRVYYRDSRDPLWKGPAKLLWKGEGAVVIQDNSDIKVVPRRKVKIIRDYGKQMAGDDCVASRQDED
# Cytochrome P450 1A2 = target: T1, Cytochrome P450 1A2 (Homo sapiens, UniProt P05177); experiment: Inhibition of human CYP1A2; type: ADME
# T1 sequence (P05177 whole entry): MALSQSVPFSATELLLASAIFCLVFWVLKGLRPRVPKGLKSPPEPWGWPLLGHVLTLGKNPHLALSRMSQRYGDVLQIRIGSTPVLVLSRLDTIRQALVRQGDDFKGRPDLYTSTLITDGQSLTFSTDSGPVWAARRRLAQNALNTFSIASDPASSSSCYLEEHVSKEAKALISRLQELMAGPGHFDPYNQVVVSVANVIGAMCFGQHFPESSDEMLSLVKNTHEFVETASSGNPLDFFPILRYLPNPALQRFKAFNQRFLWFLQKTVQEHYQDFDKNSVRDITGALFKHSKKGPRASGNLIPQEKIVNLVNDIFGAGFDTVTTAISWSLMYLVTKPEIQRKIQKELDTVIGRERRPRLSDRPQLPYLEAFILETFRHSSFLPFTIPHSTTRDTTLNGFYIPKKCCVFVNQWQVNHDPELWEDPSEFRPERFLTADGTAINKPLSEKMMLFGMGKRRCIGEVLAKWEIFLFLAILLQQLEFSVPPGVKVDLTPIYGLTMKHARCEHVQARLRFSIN
# [20] = Tmax in cynomolgus monkey at 5 mg/kg, po; type: ADME, organism-based, Macaca fascicularis; conditions: in vivo
# [21] = Lipophilicity, log D of the compound at pH 6.5; type: physicochemical; conditions: buffer
# Method in brief: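 LogD determined experimentally at pH 6.5.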
# [22] = Cmax in cynomolgus monkey at 5 mg/kg, po; type: ADME, organism-based, Macaca fascicularis; set-up: dose 5 mg/kg, route oral; conditions: in vivo; method in brief: as §1
# [23] = Clearance in Beagle dog at 1 mg/kg, iv; type: ADME, organism-based, Canis lupus familiaris; conditions: in vivo; method in brief: as §1
# [24] = Oral bioavailability in cynomolgus monkey at 5 mg/kg; type: ADME, organism-based, Macaca fascicularis; conditions: in vivo; method in brief: as §1
# [25] = Ssolubility of the compound at pH 6.1; type: physicochemical; conditions: buffer
# [26] = Volume of distribution at steady state in Beagle dog at 1 mg/kg, iv; type: ADME, organism-based, Canis lupus familiaris; conditions: in vivo, read-out: Vdss
smiles,measurement,setting,value
CC1(C)OCCn2c1nc(C(=O)NCc1ccc(F)cc1)c(O)c2=O,Activity,Canis familiaris,Toxic
same,fraction unbound,[1],0.024
same,Activity,Homo sapiens [2],Non-Toxic
same,fraction unbound,[3],0.015
same,clearance,[4],6.8 mL/min/kg
same,IC50,HepG2,≥ 45 µM
same,inhibition,Homo sapiens [5],5%
same,AUC,[6],19.1 µM·h
same,pKa,[7],6.6
same,bioavailability,[8],129%
same,solubility,[9],234 µg/mL
same,IC50,Cytochrome P450 2C19,> 40 µM
same,Cmax at 12 month,[10],≥ 67 µg/mL
same,AUC,[11],162 µM·h
same,Tmax,[12],15 min
same,Activity,CHO [13],Non-Toxic
same,half-life,[14],96 min
same,Activity,CHO [15],Non-Toxic
same,half-life,[16],110 min
same,solubility,[17],9 µg/mL
same,fraction unbound,[18],0.041
same,IC50,[19],0.003 µM
same,IC50,Cytochrome P450 1A2,> 40 µM
same,Tmax,[20],15 min
same,logD,[21],2.02
same,Cmax,[22],6.12 µM
same,clearance,[23],2 mL/min/kg
same,bioavailability,[24],56%
same,solubility,[25],21 µg/mL
same,Vd,[26],0.45 L/kg
